High-throughput results (PubChem BioAssay)
Shown are actives, neighbours in structure and some others; about 1.8% of the full set was active somewhere.
bovine MsrA act: bovine MsrA enzyme activators, primary screen, biochemical, absorbance, HTS; Methionine sulfoxide reductase A (Bos taurus); purified bovine MsrA, absorbance read-out; activation, % at 10.6 µM; 360,000 compounds, 0.3% hits; in the data active = activation above about 7.5%;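 note: 0% = vehicle and 100% = reference activator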
beta cell repl: inducers of MIN6 beta-cell proliferation, primary screen, ATP luminescence, uHTS. MIN6 cells proliferation, ATPlite luminescence, 48 h; cells starved in 0.2% serum; 100% = growth in 10% serum. proliferation, % at 10 µM. 330,000 compounds, 0.29% hits. AID 2380, 2010;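 active = compounds whose signal lies at least 3.5 SD above the mean of all wells on their plate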;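 note: 0% = DMSO-treated cells in low-serum medium and 100% = 10% serum control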
SKN-1 block: suppressors of acrylamide-induced Pgst-4::GFP reporter in worms, primary screen, SKN-1 inhibitor project, whole organism, uHTS, GFP/RFP fluorescence ratio, strain VP596. C. elegans VP596 Pgst-4::GFP/RFP ratio, 24 h. inhibition, % at 21.8 µM. AID 624304, 2012. 360,000 compounds, 0.49% hits;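 active = interference check ratio from 0.5 to 1.5 plus GFP to RFP signal ratio inhibition reaching or exceeding a fixed threshold, cut at about 30% in these data, passing the limit was not always enough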
MT1-MMP act inh: blockers of MT1-MMP proenzyme processing, primary screen, HT1080 RFP-PRO-GFP cells, GFP/RFP fluorescence; 360,000 compounds, 0.061% hits; GFP/RFP ratio change, % at 20 µM; GFP/RFP ratio fluorescence, overnight; percent of plate control window, DMSO zero; Matrix metalloproteinase-14 (Homo sapiens), P50281;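 active = GFP/RFP ratio change of at least 30% with cell ATP level not reduced by more than half and red fluorescence within 50% of control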
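Assay system – RFP-PRO-GFP reporter HT1080 cells · Compound dosing – single dose of 20 µM compound, 1% DMSO final · Incubation – overnight compound exposure at 37 °C · Measure – GFP/RFP fluorescence ratio · Benchmarks – DMSO wells and RFP-L50D-GFP cells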
MsrA inh: bovine MsrA enzyme inhibitors, primary screen, biochemical, absorbance, HTS | Methionine sulfoxide reductase A (Bos taurus) | purified bovine MsrA, absorbance read-out | inhibition, % at 15.5 µM | 360,000 compounds, 0.75% hits;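 note: 0% = vehicle wells with enzyme and 100% = reference inhibitor wells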
DAGLB inh: DAGLB lipase inhibitors, primary screen, biochemical, fluorescence, HTS; HEK293T DAGLB membrane lysate, EnzChek fluorogenic substrate; inhibition, % at 5.17 µM; 340,000 compounds, 0.059% hits; AID 504411, 2011; in the data active = inhibition above about 34%;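 note: 0% = enzyme with vehicle and 100% = wells lacking enzyme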
Target sequence (Q8NCG7 whole entry, looked up): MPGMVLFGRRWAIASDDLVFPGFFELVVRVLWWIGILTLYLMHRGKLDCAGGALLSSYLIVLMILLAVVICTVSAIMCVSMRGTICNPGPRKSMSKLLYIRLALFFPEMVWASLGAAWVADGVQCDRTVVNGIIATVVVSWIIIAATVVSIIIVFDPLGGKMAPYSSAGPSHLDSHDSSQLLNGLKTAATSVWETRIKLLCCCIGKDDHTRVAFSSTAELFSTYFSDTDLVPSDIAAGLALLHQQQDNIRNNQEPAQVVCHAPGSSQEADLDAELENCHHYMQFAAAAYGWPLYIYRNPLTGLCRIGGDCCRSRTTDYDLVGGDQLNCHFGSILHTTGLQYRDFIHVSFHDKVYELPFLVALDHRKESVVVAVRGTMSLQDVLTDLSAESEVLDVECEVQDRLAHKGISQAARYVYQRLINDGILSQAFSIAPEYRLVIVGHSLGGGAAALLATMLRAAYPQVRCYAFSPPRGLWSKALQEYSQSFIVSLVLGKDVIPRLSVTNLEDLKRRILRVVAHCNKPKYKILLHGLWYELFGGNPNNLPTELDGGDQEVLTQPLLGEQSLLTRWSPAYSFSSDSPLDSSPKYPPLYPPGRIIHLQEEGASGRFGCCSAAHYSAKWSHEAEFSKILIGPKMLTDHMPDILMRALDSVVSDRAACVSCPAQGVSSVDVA
MsrA conf: bovine MsrA inhibitors, retest, confirmation, biochemical, absorbance, HTS; AID 651822, 2012; inhibition, % at 15.5 µM; purified bovine MsrA, absorbance read-out; 2,300 compounds, 41% hits; shares compounds with MsrA inh;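 note: coupled to thioredoxin reductase with NADPH and selenocystamine and DMSO as substrate; 0% = vehicle only and 100% = full effect of reference inhibitor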
The depositor's hits bear a star; · = no result shown. Cut-off read from the data, not from the text of the source, unless noted: active = inhibition above about 4.5%; inactive = the rest.

SMILES	bovine MsrA act	beta cell repl	SKN-1 block	MT1-MMP act inh	MsrA inh	DAGLB inh	MsrA conf
CCO[C@@H]1OC(C(=O)NC2CC2)=C[C@H](c2c[nH]c3ccccc23)[C@H]1CCCO	-1.9	-5.6	-8.3	-2.8	-0.3	1.0	·
O=C(CN1C(=O)S/C(=C\c2ccccc2)C1=O)NC1CCS(=O)(=O)C1 (stereo not drawn)	-2.3	-4.1	6.9	-5.3	5.3*	3.7	3.9
O=C(O)c1ccc(N/N=C2/CCCc3ccccc32)cc1	-11.3	-3.1	-13.1	-4.6	5.8*	4.0	7.0*
COc1cc(/C=N/N2CCN(c3ccccc3OC)CC2)ccc1OC(C)=O	-1.2	-0.9	-4.8	3.3	-0.1	-2.8	·
CCCCC(=O)Nc1ccc(NCc2ccc(C)s2)cc1	0.0	·	5.2	-0.9	0.9	-2.7	·
O=C(N/N=C/c1ccc(O)c(O)c1)c1ccc(-n2cnnn2)cc1	-2.9	-4.1	6.6	2.3	4.8*	1.3	4.6*
N/C(=N\OC(=O)c1ccco1)c1cccc([N+](=O)[O-])c1	-0.6	-1.7	6.9	0.9	-0.2	-2.7	·
CCOC(=O)CC1COCCN1Cc1cn[nH]c1-c1cc(OC)c(OC)c(OC)c1 (stereo not drawn)	-5.0	-2.8	-2.5	-0.2	-0.4	0.3	·
O=C(/C=C/c1c(Cl)nc2ccccn12)N1CCCCC1	-4.4	2.2	6.6	0.0	7.8*	0.4	4.5
O=C(CN1C(=O)S/C(=C\C=C\c2ccccc2)C1=O)Nc1ccc(C(=O)O)cc1	-10.9	-2.9	-7.4	-1.7	6.6*	4.4	4.5
CCCc1ccc2c(C)cccc2n1	·	·	·	·	-1.6	·	·
CCCCCC(=O)N/N=C/c1cc(Br)c(O)c(OC)c1	-6.4	2.8	17.7	5.6	5.5*	1.1	3.2
N#C/C(C(=O)NCc1ccccc1)=C1/SC(Cc2ccc(Cl)cc2)C(=O)N1c1ccccc1 (stereo not drawn)	-2.4	-4.0	7.2	-13.4	1.8	0.8	·
COCCn1c(/C=C/c2ccccc2)nc2ccccc21	-4.8	-4.4	8.9	-5.3	5.1*	-0.7	4.4
CCc1nnc(N/N=C/c2ccc(O)c(OC)c2)n1N	4.5	-2.9	2.6	3.9	0.3	1.9	·
O=C(N/N=C/c1ccc(-c2ccccc2C(=O)O)o1)c1cccs1	-4.6	-1.8	3.0	-2.8	6.8*	2.9	4.6*
C=CCn1c(COc2ccc(Cl)cc2)nnc1SCC(=O)Nc1ccc(S(N)(=O)=O)cc1	-2.8	0.0	-1.2	2.9	0.4	-3.7	·
CC1CC(=O)NN=C1c1ccc(N(C)C)c([N+](=O)[O-])c1 (stereo not drawn)	-5.2	0.4	6.1	6.3	4.7*	3.1	3.6
CCN(CC)CCCNc1nc(N)c([N+](=O)[O-])c(NCCO)n1	-2.7	1.6	1.3	-2.4	5.1*	-1.5	4.9*
CN(C)CCCNc1nc(N)c([N+](=O)[O-])c(NCCO)n1	-1.7	-0.8	10.3	0.2	3.1	-1.7	·
CC(=O)N(C)c1cc([N+](=O)[O-])ccc1OCc1ccccc1	-6.9	·	0.4	3.7	2.1	-1.1	·
